From PubChem BioAssay
MrgX1 PAM: allosterically activates human MrgX1 receptor signaling; Q96LB2; MrgX1-HEK293, Fluo-4 calcium flux, FDSS; hits give high values; B-score at 10 µM; hit rate 0.63% among 310,000; AID 588675;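 active = plate-corrected calcium response at least 3 library SD above typical, normal starting fluorescence, not activating the receptor alone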;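 also: compound read alongside a low EC10 to EC30 dose of BAM8-22 agonist; peak minus trough fluorescence over baseline measured at the second addition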
Target sequence (Q96LB2 whole entry, looked up): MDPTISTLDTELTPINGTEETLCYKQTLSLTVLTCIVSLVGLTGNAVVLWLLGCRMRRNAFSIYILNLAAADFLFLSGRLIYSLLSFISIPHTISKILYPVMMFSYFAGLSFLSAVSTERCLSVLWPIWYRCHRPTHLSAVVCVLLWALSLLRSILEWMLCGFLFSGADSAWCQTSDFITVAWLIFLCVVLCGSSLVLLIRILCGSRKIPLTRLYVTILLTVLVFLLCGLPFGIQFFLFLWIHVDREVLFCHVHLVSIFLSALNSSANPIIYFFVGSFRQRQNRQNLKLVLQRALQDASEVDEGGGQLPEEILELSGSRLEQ
MrgX1 agonist: agonists of human MrgX1 receptor; MrgX1-HEK293 cells, Fluo-4 calcium fluorescence, agonist mode; hits give high values; AID 588627; hit rate 0.44% among 310,000; B-score at 10 µM;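 active = calcium response B-score plate-corrected fluorescence ratio at least 3 library SD, with starting fluorescence B-score inside 5 SD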
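Test system: Stable human MrgX1 HEK293 cell line | Schedule: Overnight plating before 1 h dye loading | Read-out basis: Baseline-normalised fluorescence change ratio, B-scored | Detection: Kinetic calcium dye fluorescence, Fluo-4 NW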
RGS4 pot: RGS4 potentiation or activation. HEK293 M3R/inducible RGS4, carbachol calcium flux Fluo4; hits give low values. B-score at 10 µM. hit rate 0.92% among 310,000. AID 463111;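 active = B-score of the integrated calcium signal more than 4 SD below the library mean, with starting fluorescence not abnormally high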;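 also: negative B-score means reduced calcium response which marks RGS4 activation or potentiation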
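System: HEK293 FlpIn-TREx cells, stable M3R, doxycycline-inducible RGS4. Timing: overnight RGS4 induction, 30 min dye load 37 °C, 20 min compound RT. Also added: carbachol, ECmax concentration. Measured by: Fluo4 fluorescence kinetic imaging of calcium. Evaluation: integrated calcium ratio converted to B score.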
RGS4 block: human RGS4 inhibition | AID 463165 | hit rate 0.45% among 310,000 | P49798 | HEK293 M3R/RGS4 inducible, Fluo-4 calcium flux; hits give high values; triggered by carbachol at its EC20 | B-score at 10 µM;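 active = B-score, a plate-corrected calcium signal, over three deviations above library mean, with baseline fluorescence within five deviations of library mean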;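 also: RGS4 expression induced by doxycycline in cells with stable M3 receptor; B-score is computed from the integrated fluorescence ratio over baseline after carbachol; higher B-score means a larger calcium signal and so more RGS4 inhibition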
Target sequence (P49798 whole entry, looked up): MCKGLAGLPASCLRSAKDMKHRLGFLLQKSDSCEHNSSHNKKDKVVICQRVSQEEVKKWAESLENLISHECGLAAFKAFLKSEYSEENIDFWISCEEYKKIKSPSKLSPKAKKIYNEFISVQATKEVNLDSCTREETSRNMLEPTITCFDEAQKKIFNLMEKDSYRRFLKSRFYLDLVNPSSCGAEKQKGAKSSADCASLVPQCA
MrgX1 antagonist: blocks BAM8-22 activation of human MrgX1 receptor; Q96LB2; MRGX1-HEK293 calcium flux, Fluo-4, BAM8-22 antagonism; hits give low values; B-score at 10 µM; hit rate 1.3% among 310,000; AID 588676;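 active = calcium-response B-score plate-corrected more than 3 library SD below zero, starting fluorescence within 5 deviations, no agonist response on first addition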;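 also: peak minus trough fluorescence over baseline after final BAM8-22 challenge near maximal dose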
RGS4 act valid: RGS4 activation, validation assay; inhibition, % at 10 µM; hit rate 89% among 1,100; shares compounds with RGS4 pot; HEK293 M3R/RGS4 inducible, carbachol calcium flux Fluo4; AID 602282;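 active = inhibition above 3 SD of the buffer control wells, cut at about 41% in these data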;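 also: signal is the integrated peak-minus-minimum Fluo4 fluorescence over baseline ratio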
RGS4 act ctr: RGS4 activator counter-screen hit in non-induced cells | inhibition, % at 10 µM | hit rate 82% among 1,100 | HEK293 M3R non-induced RGS4, Fluo4 calcium flux; after carbachol challenge at its EC90 | shares compounds with RGS4 pot | AID 602283;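 active = inhibition exceeding 3 SD of buffer-only control wells, cut at about 26% in these data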;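 also: percent drop in integrated peak-minus-baseline over baseline Fluo4 ratio after carbachol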
Starred values were filed as active, the others as inactive; i = inactive; . = no result given; ! = a repeat was not active. A selection: hits, their analogues and other compounds. The true share with any hit is near 3.5%.

SMILES	MrgX1 PAM	MrgX1 agonist	RGS4 pot	RGS4 block	MrgX1 antagonist	RGS4 act valid	RGS4 act ctr
CCN(CC)c1ccc(N=Cc2c(O)n(Cc3ccccc3)c(=O)[nH]c2=O)cc1	i	i	-7.3*!	i	i	.	.
CN1CC(C(=O)c2cccs2)C(c2ccc(Cl)cc2)C1 (configuration not stated)	i	i	i	i	i	.	.
O=C(CN1CC(c2ccccc2)CC1=O)Nc1cccc(F)c1 (configuration not stated)	i	i	i	i	i	.	.
NC(N)=N/N=C/c1ccc(N(c2ccccc2)c2ccccc2)cc1	i	i	-8.3*	i	i	.	.
OC(c1ccccc1)(c1ccc(Cl)cc1)C1CN2CCC1CC2 (configuration not stated)	i	i	-9.1*	i	i	78*	57*
COc1ccccc1-n1c(Cc2ccccc2)nc2ccccc2c1=O	i	i	i	i	i	.	.
CCOc1cc2c(cc1OCC)-n1cccc1C(c1ccc(F)cc1)NC2 (configuration not stated)	i	i	i	i	i	.	.
CCc1c(-c2ccccc2)nc2ccccc2c1C(=O)N1CCC2(CC1)OCCO2	i	i	i	i	i	.	.
CC(N)Cc1ccccc1Sc1ccc(O)cc1 (configuration not stated)	i	i	i	i	i	.	.
COc1cccc(OCC(=O)N2CCN(C)CC2)c1	i	i	i	i	i	.	.
Cc1ccccc1-n1c(O)c(C(c2ccncc2)c2c(O)n(-c3ccccc3C)c(=O)[nH]c2=O)c(=O)[nH]c1=O	i	i	i	i	i	.	.
CC(Cc1ccccc1Sc1ccc(O)cc1)N(C)C (configuration not stated)	i	i	-9.2*	i	i	95*	94*
Cc1ccc(C(C)C)c(OCC#CCN2CCCC2)c1	i	i	-9.1*	i	i	91*	41*
CN1/C(=C\C=C\C2=[N+](C)c3ccc4ccccc4c3C2(C)C)C(C)(C)c2ccccc21	i	i	.	.	i	.	.
CCCCC1C(=O)NC(=S)NC1=O	i	i	i	i	i	.	.
COc1ccc(C(=O)C2CCCN(C3CSCCSC3)C2)c(OC)c1 (configuration not stated)	i	i	-7.7*	i	i	45*	84*
CCOC(=O)C1(CCc2ccccc2)CCN(Cc2cccc3cnccc23)CC1	i	i	-11*	i	i	89*	59*
Cc1ccccc1-[n+]1c(-c2ccccc2)cc(-c2ccccc2)cc1-c1ccccc1	i	i	-8.9*	i	-7.3*	.	.
O=[N+]([O-])c1ccc(N2CCNCC2)cc1N1CCCCCC1	11*	i	i	i	i	.	.
COc1cc(C)cc2oc(=O)c(CC(=O)N3C[C@H]4C[C@@H](C3)c3cccc(=O)n3C4)c(C)c12	i	i	i	i	i	.	.
CC1=C2[C@@H]3OC(=O)[C@H](C)C3CC[C@@]2(C)C=CC1=O (some centres not stated)	i	i	i	i	i	.	.
COc1ccc(C(=O)C2CCCN(C3CSCCSC3)C2)c(C)c1 (configuration not stated)	i	i	-8.8*	i	i	86*	44*
CCOc1cc2c(cc1OCC)-n1cccc1C(c1ccc(C)cc1C)NC2 (configuration not stated)	i	i	i	i	i	.	.
C=CCc1ccc(OC)cc1	i	i	.	.	i	.	.
COC(=O)C1=CO[C@@H](C)[C@H]2CN3CC[C@]4(C(=O)Nc5ccccc54)[C@@H]3C[C@H]12	i	i	i	i	i	.	.
SMILES	MrgX1 PAM	MrgX1 agonist	RGS4 pot	RGS4 block	MrgX1 antagonist	RGS4 act valid	RGS4 act ctr
O=C1Nc2cc(C(=O)N3CCC4(CC3)OCCO4)ccc2NC1CSCc1cccc(F)c1 (configuration not stated)	i	42*	i	i	i	.	.
O=C1CC(c2cccnc2)=NN1c1ccc(Cl)cc1Cl	i	i	i	i	i	.	.
O=C(CCCc1ccccc1)NCCc1cnc[nH]1	i	i	i	i	i	.	.
O=C(c1ccc(Cl)cc1)C1CCCN(C2CCSCC2)C1 (configuration not stated)	i	i	-7.9*	i	i	92*	55*
OC(c1cccc(Cl)c1)(c1cccc(Cl)c1)C1CN2CCC1CC2 (configuration not stated)	i	i	-14*	i	i	93*	93*
COc1ccc(-n2nc(C(=O)NCC(=O)N3CCC4(CC3)OCCO4)c3ccccc3c2=O)cc1Cl	i	i	i	i	i	.	.
O=C(N/N=C/c1c(O)n(CCc2ccc(F)cc2)c(=O)[nH]c1=O)c1ccccc1	i	i	i	i	i	.	.
Cc1ccc(-c2nc3ccccc3c(=O)n2-c2cccc(C)n2)cc1	i	i	-10*	i	i	48*	84*
CN1CC=C(/C=C/c2ccc(-c3ccccc3)cc2)CC1	i	i	-8.7*	i	i	66*	31*
Nc1c(C(=O)NCc2ccco2)c2nc3ccccc3nc2n1Cc1ccccc1	i	i	i	i	i	.	.
O=C(c1ccc2c(c1)OCO2)C1CCCN(Cc2c(F)cccc2Cl)C1 (configuration not stated)	i	i	-8.6*	i	i	92*	81*
CCOc1cccc(CNCCc2c(C)[nH]c3ccc(OC(F)(F)F)cc23)c1O	i	i	-8.9*	i	-5.3*	90*	90*
O=C(c1ccc2c(c1)N(Cc1ccccc1)CCS2)N1CCC2(CC1)OCCO2	i	i	i	i	i	.	.
COc1cccc(-n2c(CN3CCN(C)CC3)nc3ccc([N+](=O)[O-])cc3c2=O)c1	i	i	i	i	i	.	.
CCN(CC)S(=O)(=O)c1cc(NC(=O)C(C)N2CC=C(c3ccccc3)CC2)ccc1C (configuration not stated)	i	i	-7.6*	i	i	79*	35*
CCN(CC)CCCOC(=O)C(OC)(c1ccccc1)c1ccccc1	i	i	-11*	i	i	91*	86*
